Bioassay records: PubChem BioAssay, The Scripps Research Institute Molecular Screening Center
In the library only some 4.6% were active in any assay of this set; here they are far more common.
CHO parental Ca = counter-screen: ATP calcium response change in parental CHO cells; parental CHO-K1, ATP-induced calcium, Fluo-8 fluorescence; inhibition, % at 5.6 µM; hit rate 0.63% among 330,000; AID 463079;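 active means inhibition above that plate's mean sample inhibition plus 3 SD, cut at about 26% in these data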;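 further: 0% = ATP-challenged DMSO wells and 100% = DMSO wells without ATP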
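Material: parental CHO cells / Compound: single nominal dose of 5.6 µM per compound / Signal: Fluo-8 fluorescence / Replicates: singlicate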
TAAR1 antagonist = human TAAR1 antagonism | Q96RJ0 | CHO RD-HGA16 TAAR1, Fluo-8 calcium fluorescence, antagonist | inhibition, % at 3 µM | hit rate 1.5% among 360,000 | AID 624466;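 active means inhibition above a per-plate cutoff, the mean inhibition of test compounds on that plate plus 3 SD, cut at about 49% in these data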;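 further: 0% = DMSO plus EC80 beta-PEA response and 100% = DMSO alone without agonist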
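Material: CHO RD-HGA16 cells bearing hTAAR1; compound dosing: one-point dosing, 3 µM nominal final; schedule: dye loading 75 min at 37 °C, then 30 min room temperature; measured by: calcium fluorescence with Fluo-8; control set: vehicle and agonist controls; replication: n of 1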
GPR7 antagonist = blocks human GPR7 receptor signaling; P48145; GPR7-expressing cells, fluorescence antagonist assay; inhibition, % at 4.4 µM; hit rate 1.1% among 290,000; in the data active means inhibition above about 16%, passing the limit was not always enough;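 further: cells stimulated with the agonist NPW; 0% = agonist with vehicle and 100% = vehicle without agonist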
Target sequence (P48145 whole entry, looked up): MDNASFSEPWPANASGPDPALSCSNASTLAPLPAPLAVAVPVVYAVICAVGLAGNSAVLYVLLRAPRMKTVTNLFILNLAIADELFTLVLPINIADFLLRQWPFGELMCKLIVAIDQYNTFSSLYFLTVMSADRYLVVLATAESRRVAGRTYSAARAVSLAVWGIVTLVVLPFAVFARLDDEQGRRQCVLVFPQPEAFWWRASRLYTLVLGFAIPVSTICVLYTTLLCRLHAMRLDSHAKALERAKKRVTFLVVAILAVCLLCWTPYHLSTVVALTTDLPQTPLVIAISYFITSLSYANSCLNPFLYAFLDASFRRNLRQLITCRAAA
TAAR1 agonist = human TAAR1 agonism; AID 624467; activation, % at 3 µM; hit rate 0.99% among 360,000; CHO RD-HGA16 TAAR1, Fluo-8 calcium fluorescence; vehicle wells 0%, saturating PEA agonist 100%; Q96RJ0;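 active means activation above the mean activation of all test compounds in the run plus 3 SD, cut at about 38% in these data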
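Assay system: CHO-derived RD-HGA16 cells with stable Gα16 and human TAAR1; timing: 17-24 h seeding, 75 min 37 °C dye, 30 min RT; read-out: % activation from peak over basal fluorescence ratio, DMSO-to-PEA scaled; measured by: kinetic Fluo-8 calcium fluorescence; benchmarks: low control DMSO, high control PEA (EC100); doses: 3 µM single concentration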
OX1R antag-1 = antagonists of human orexin 1 receptor; hit rate 0.43% among 330,000; O43613; AID 434989; CHO/OX1R cells, Fluo-8 calcium fluorescence, orexin A; inhibition, % at 5 µM;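 active means inhibition above its plate's threshold, mean inhibition of all tested compounds on the plate plus 3 SD, cut at about 37% in these data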;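 further: 0% = orexin A challenge wells and 100% = SB-334867-A antagonist wells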
Target sequence (O43613 whole entry, looked up): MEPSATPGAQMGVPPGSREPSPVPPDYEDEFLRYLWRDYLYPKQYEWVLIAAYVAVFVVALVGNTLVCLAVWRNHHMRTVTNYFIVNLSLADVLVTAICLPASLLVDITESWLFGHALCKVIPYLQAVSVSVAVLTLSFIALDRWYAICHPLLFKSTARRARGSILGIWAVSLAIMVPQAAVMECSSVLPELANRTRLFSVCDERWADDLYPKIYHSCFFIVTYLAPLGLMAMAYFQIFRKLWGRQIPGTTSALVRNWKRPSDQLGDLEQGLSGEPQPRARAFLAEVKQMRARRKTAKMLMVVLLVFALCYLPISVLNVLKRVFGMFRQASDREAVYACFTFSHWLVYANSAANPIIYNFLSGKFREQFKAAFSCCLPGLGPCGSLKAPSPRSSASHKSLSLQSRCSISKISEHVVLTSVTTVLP
OX1R antag-2 = antagonists of human orexin 1 receptor (OX1R); O43613; OX1R-expressing cells, FRET antagonist read-out; inhibition, % at 6.6 µM; hit rate 1.8% among 330,000; AID 485270; in the data active means inhibition mostly above about 38%, no sharp cut-off; inactive means mostly below about 40%;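 further: 0% = agonist challenge alone and 100% = reference antagonist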
nonsel antag count = counter-screen for TAAR1 antagonists: nonselective antagonists. shares compounds with TAAR1 antagonist. counterscreen cell line, calcium fluorescence, antagonist mode. inhibition, % at 3 µM. hit rate 77% among 2,400. AID 651780; in the data active means inhibition above about 22%;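 further: CHO-Ga16 host cells stimulated with ATP at an EC80 level; 0% = agonist EC80 plus vehicle and 100% = vehicle without agonist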
TAAR1 antag conf = confirmation of human TAAR1 antagonists. shares compounds with TAAR1 antagonist. TAAR1-expressing cells, fluorescence antagonist read-out. inhibition, % at 3 µM. hit rate 40% among 2,400. AID 651785; in the data active means inhibition above about 49%;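 further: CHO-Ga16 host cells challenged with agonist PEA near its EC80; 0% = agonist at EC80 plus vehicle and 100% = vehicle with no agonist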
Ga16 ag counter = nonselective Ga16 agonist in TAAR1 antagonist counter-screen | shares compounds with TAAR1 antagonist | Ga16-expressing cells, calcium fluorescence, agonist counterscreen | activation, % at 3 µM | hit rate 18% among 2,400 | AID 651953; in the data active means activation above about 12%;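 further: 0% = vehicle wells and 100% = saturating stimulus response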
TAAR1 ag count = activates human TAAR1 in antagonist counter-screen | activation, % at 3 µM | shares compounds with TAAR1 antagonist | hit rate 2% among 2,400 | hTAAR1 cell line, fluorescence activation, agonist mode | AID 651955; in the data active means activation above about 37%;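 further: CHO cells stably expressing TAAR1 with calcium dye readout; 0% = DMSO vehicle and 100% = full agonist response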
* = called active by the depositor; . = not tested or not shown.

SMILES	CHO parental Ca	TAAR1 antagonist	GPR7 antagonist	TAAR1 agonist	OX1R antag-1	OX1R antag-2	nonsel antag count	TAAR1 antag conf	Ga16 ag counter	TAAR1 ag count
CC(C)(C)OC(=O)NCc1ccc(CNC(=O)c2nc[nH]c2C(=O)N2CCN(C(=O)OC(C)(C)C)CC2)cc1	-21	61*	.	26	-23	0	35*	52*	16*	19
O=C(NCCNc1ccc([N+](=O)[O-])cc1)c1ccc(Cl)cc1	-2	-4	7	6	2	13	.	.	.	.
c1ccc(CCCCN2C(Nc3ccccc3)=NC[C@@H]2Cc2ccccc2)cc1	-14	22	.	37	-8	35	.	.	.	.
Cc1cccc(C)c1N/C=C/c1onc(C)c1[N+](=O)[O-]	-22	3	-14	0	-11	18	.	.	.	.
O=C(CCc1ccccc1)N[C@@H]1c2ccccc2CC[C@@H]1OCc1ccccc1	-21	53*	.	9	11	22	10	16	-1	-2
CCOC(=O)C1=CN(Cc2cccc(-c3cccnc3)c2)S(=O)(=O)N(C)C1C (stereo not drawn)	-5	49*	.	3	-9	10	21*	25	4	0
Cc1c(Cl)c([N+](=O)[O-])nn1Cc1ccc(C(=O)N/N=C\c2cccc(Br)c2)o1	-2	65*	-2	9	27	56	35*	44	7	2
CN(C1CCCCC1)S(=O)(=O)c1ccc(S(=O)(=O)N(CC(=O)Nc2ccccc2)C2CC2)cc1	-20	58*	-2	5	-7	14	26*	41	9	10
CN(C)C(=O)C[C@H]1C[C@@H]2c3cc(NC(=O)NC4CCCC4)ccc3O[C@@H]2[C@@H](CO)O1	.	-8	.	0	.	.	.	.	.	.
COc1cc(C#N)ccc1OCC(=O)Nc1cccc(S(=O)(=O)N(C)c2ccccc2)c1	.	74*	.	12	.	.	36*	49*	10	7
CCN(C(=O)COC(=O)C(C)(C)Oc1ccc(Cl)cc1)c1c(N)n(Cc2ccccc2)c(=O)[nH]c1=O	.	-3	.	-3	.	.	.	.	.	.
COc1ccccc1CCn1cnc(-c2cccc(Br)c2)c1C(C)C	.	17	.	27	.	.	.	.	.	.
CCN(CC)CCNC(=O)c1ccc(NCN2C(=O)NC(c3ccccc3)(c3ccccc3)C2=O)cc1	.	-14	.	4	.	.	.	.	.	.
COc1ccc(N2CCN(c3nc(Cl)nc(Nc4ccc(F)cc4)n3)CC2)cc1	-15	78*	-9	2	-28	1	27*	51*	10	17
CCc1cc2c(nc1CC)CCCN2S(=O)(=O)c1ccc(C(F)(F)F)cc1	.	-6	.	-1	.	.	.	.	.	.
CCc1ccc(C(C(=O)NCc2ccc(OC)cc2)N(CCOC)C(=O)Cc2cccs2)cc1 (stereo not drawn)	-14	73*	-6	19	-17	8	29*	53*	9	8
COc1ccccc1CCn1cnc(-c2cccc(F)c2)c1CC(C)C	.	51*	.	19	.	.	35*	67*	16*	55*
COc1ccc(CN(C)CC(=O)Nc2cccc(S(=O)(=O)N3CCCC3)c2)cc1F	-16	64*	.	16	-11	5	8	6	0	-2
COc1ccccc1N(C)S(=O)(=O)c1ccc(C(=O)Nc2cc(OC)c(OC)c(OC)c2)cc1	.	57*	.	14	.	.	23*	34	10	7
Nc1[nH]c(C(=O)c2ccccc2)c(-c2ccc3ccccc3c2)c1C(=O)NCc1ccc(F)cc1	.	-32	.	5	.	.	.	.	.	.
CC(C)(C)OC(=O)Nc1ccccc1-n1nnnc1C(C(=O)c1ccc(F)cc1)N1CCOCC1 (stereo not drawn)	.	-3	.	1	.	.	.	.	.	.
Nc1ccn([C@@H]2O[C@H](C(=O)N[C@H](Cc3ccccc3)C(=O)NCc3cccc4c3OCO4)[C@@H](O)[C@H]2O)c(=O)n1	.	5	.	0	.	.	.	.	.	.
CC(C)(C)c1ccc(C(=O)Nc2ccc(NC(=O)c3ccco3)cc2)cc1	0	58*	-1	11	-19	22	22*	43	7	2
COC(=O)CSc1nc2ccc(NC(=O)c3ccccc3C(=O)N3CCOCC3)cc2s1	-25	55*	-6	22	-19	25	24*	50*	9	8
CCc1ccc(S(=O)(=O)Nc2ccc(O)c3c(=O)cc(-c4ccccc4Cl)oc23)cc1	-18	61*	.	14	-12	32	4	25	7	16
SMILES	CHO parental Ca	TAAR1 antagonist	GPR7 antagonist	TAAR1 agonist	OX1R antag-1	OX1R antag-2	nonsel antag count	TAAR1 antag conf	Ga16 ag counter	TAAR1 ag count
CCN(CC)S(=O)(=O)c1ccc2[nH]cc(C(=O)NCCC3=CCCCC3)c(=O)c2c1	7	67*	-2	11	18	21	32*	33	6	5
O=S(=O)(NCc1cccs1)c1ccc(Br)cc1	-14	17	-12	0	4	14	.	.	.	.
CN(c1ccccc1)S(=O)(=O)c1cccc(NC(=O)c2nn(C)c(=O)c3ccccc23)c1	-7	59*	.	10	-3	6	25*	41	6	6
O=C1C(=O)c2cccnc2-c2ncccc21	.	4	.	22	.	.	.	.	.	.
COCCC(=O)N1CCC(C(=O)Nc2ccc(Oc3ccccc3)nc2)CC1	-5	-14	-5	1	-9	-1	.	.	.	.
Cc1ccccc1CN1CCN(C(=O)c2cc(-c3ccncc3)nc3ccccc23)CC1	-25	71*	1	12	-32	16	35*	46	9	9
CCOc1ccc(CCN2C(=O)C(=O)N([C@@H](Cc3ccc(O)cc3)CN3CCC[C@@H]3CN3C(=O)C(=O)NC[C@@H]3Cc3ccccc3)C[C@@H]2Cc2ccccc2)cc1	.	-23	.	2	.	.	.	.	.	.
C[C@@H]1CN([C@@H](C)CO)C(=O)CCCn2nncc2CO[C@H]1CN(C)Cc1ccc(Cl)c(Cl)c1	.	-22	.	0	.	.	.	.	.	.
O=C(Nc1cccnc1)c1sc(Nc2ccccc2)nc1-c1ccccc1	-24	59*	-7	14	-32	16	34*	37	8	11
COc1ccc(NC(=O)Nc2cccc(OC)c2)cc1	6	8	3	2	-10	0	.	.	.	.
O=C(NC1CCC(O)CC1)c1cccnc1Sc1ccccc1Cl (stereo not drawn)	5	-17	-19	2	7	8	.	.	.	.
COc1cccc(OCCn2cc(C(=O)c3ccco3)c3ccccc32)c1	26	70*	11	8	46*	17	22*	46	5	7
CCCCCC(=O)N1C[C@H](O)[C@@H](n2cc(COC(=O)c3ccccc3)nn2)C[C@@H]1c1ccc(Cl)cc1	.	33	.	5	.	.	.	.	.	.
